Data published in publication PMC7115534 (Peptides, 2009).
≈ marks a conversion by molar mass, not a printed value. Where two headings read alike, the source gives them in different places. Where a SMILES comes first, the peptide text is derived from it. The star is where a group is joined. Cbz = O=C(OCc1ccccc1)*; CH2F = FC*

Assays:
Punta Toro virus = assay: Antiviral activity in Vero cells, Punta Toro virus; type: cell-based; conditions: read-out: EC50 Punta Toro virus
Vero cells = conditions: microscopic alteration of cell morphology
Reovirus-1 = assay: Antiviral activity in Vero cells, reovirus-1; type: cell-based; conditions: read-out: EC50 Reovirus-1
Sindbis virus = assay: Antiviral activity in Vero cells, Sindbis virus; type: cell-based; conditions: read-out: EC50 Sindbis virus
Para-influenza-3 virus = assay: Antiviral activity in Vero cells, para-influenza-3; type: cell-based; conditions: read-out: EC50 Para-influenza-3 virus
in vitro = conditions: dog
MDCK cells = conditions: microscopic alteration of cell morphology
Influenza B = assay: Anti-influenza B activity in MDCK cells; type: cell-based; conditions: Influenza B virus
[1] = test system: Clematis montana lectin (CML); assay: Hemagglutination inhibition assay; type: biochemical
Outline: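 Sugars were serially diluted 2-fold and mixed with an equal volume of lectin at 8 hemagglutination units. After 30 min at room temperature, 2% rabbit erythrocyte suspension was added in U-bottom wells. Plates were read after 1 h. The endpoint was the minimum sugar concentration in the final mixture giving complete inhibition; lectin dilutions were made in 0.15 M NaCl.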

L929 cells = assay: Effect of carbohydrates and caspase inhibitors on CML-induced L929 cell death; type: cell-based, murine; conditions: 24 h; for effect of carbohydrate pre-incubation on CML-induced L929 cell death: 1 pM CML pre-incubated with sugar at 37 °C for 30 min, MTT; for effect of caspase inhibitor on CML-induced L929 apoptosis: 20 μM, 1 h prior to CML
Outline: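 Murine L929 fibroblasts in DMEM with 10% FBS and nonessential amino acids at 37 °C, 5% CO2, were seeded at 1 × 10^5 cells/well for 24 h. Caspase inhibitors (pan-caspase z-VAD-fmk, caspase-3 z-DEVD-fmk, caspase-8 z-IETD-fmk; 20 μmol/l) were added 1 h before lectin, then cells were incubated 24 h. MTT was read at 490 nm as % growth inhibition versus control and blank; n = 5.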

HIV-2 (strain ROD) = conditions: CEM cells; cited from earlier work
HIV-1 (IIIB) = conditions: CEM cells; cited from earlier work
[2] = read-out: Antiviral EC50 Influenza B MTS
[3] = read-out: Antiviral EC50 Influenza B Visual CPE Score

Compound: Nc1ncnc2c1ncn2C[C@H](O)CO [(S)-DHPA]
- EC50 (Punta Toro virus): > 250 µM
- Minimum cytotoxic concentration (Vero cells): >250 µM
- EC50 (Reovirus-1): > 250 µM
- EC50 (Sindbis virus): > 250 µM
- EC50 (Para-influenza-3 virus): > 250 µM

Compound: NC12CC3CC(CC(C3)C1)C2 [Amantadine]
- CC50 (in vitro): > 1000 µM
- Cytotoxicity Minimum cytotoxic concentration (MDCK cells): >1000 µM
- EC50 (Influenza B; [2]): > 1000 µM
- EC50 (Influenza B; [3]): > 1000 µM

Compound: OC[C@H]1O[C@H](O[C@@H]2C(O)O[C@H](CO)[C@@H](O)[C@@H]2O)[C@@H](O)[C@@H](O)[C@@H]1O (stereo partly drawn) [Man-a(1,2)-Man]
- inhibition of CML agglutination of rabbit erythrocytes (in words) [1]: slightly inhibitory

Compound: OC[C@H]1O[C@H](O[C@H]2[C@H](O)[C@@H](CO)OC(O)[C@H]2O)[C@@H](O)[C@@H](O)[C@@H]1O (stereo partly drawn) [Man-a(1,3)-Man]
- inhibition of CML agglutination of rabbit erythrocytes (in words) [1]: slightly inhibitory

Compound: OC[C@H]1O[C@H](OC[C@H]2OC(O)[C@@H](O)[C@@H](O[C@H]3O[C@H](CO)[C@@H](O)[C@H](O)[C@@H]3O)[C@@H]2O)[C@@H](O)[C@@H](O)[C@@H]1O (stereo partly drawn) [Man-a(1,3:1,6)-mannotriose]
- Minimum inhibitory concentration (MIC) ([1]; complete inhibition of 8 hemagglutination units of CML, rabbit erythrocytes): 2500 µM (≈ 1260 µg/mL)
- effect of carbohydrate pre-incubation on CML-induced L929 cell death (L929 cells): the cell inhibitory ratio was abruptly decreased

Compound: OC[C@H]1O[C@H](OC[C@H]2OC(O)[C@@H](O)[C@@H](O)[C@@H]2O)[C@@H](O)[C@@H](O)[C@@H]1O (stereo partly drawn) [Man-a(1,6)-Man]
- inhibition of CML agglutination of rabbit erythrocytes (in words) [1]: slightly inhibitory
- effect of carbohydrate pre-incubation on CML-induced L929 cell death (L929 cells): slightly more effective inhibitor than Man-a(1,3:1,6)-mannotriose

Compound: CCC(CC)O[C@@H]1C=C(C(=O)O)C[C@H](N)[C@H]1NC(C)=O [Oseltamivir Carboxylate]
- CC50 (in vitro): > 100 µM
- Cytotoxicity Minimum cytotoxic concentration (MDCK cells): >100 µM
- EC50 (Influenza B; [2]): 15 µM
- EC50 (Influenza B; [3]): 8 µM

Compound: NC(=O)c1ncn([C@@H]2O[C@H](CO)[C@@H](O)[C@H]2O)n1 [Ribavirin]
- Minimum cytotoxic concentration (Vero cells): >250 µM
- Cytotoxicity Minimum cytotoxic concentration (MDCK cells): >100 µM
- EC50 (Reovirus-1): 250 µM
- EC50 (Sindbis virus): > 250 µM
- EC50 (Influenza B; [2]): 4.3 µM
- EC50 (Influenza B; [3]): 9 µM

Compound: CC(N)C12CC3CC(CC(C3)C1)C2 (stereo not drawn) [Rimantadine]
- CC50 (in vitro): 525 µM
- Cytotoxicity Minimum cytotoxic concentration (MDCK cells): 1000 µM
- EC50 (Influenza B; [2]): > 200 µM
- EC50 (Influenza B; [3]): > 200 µM

Compound: COC(=O)CC[C@H](NC(=O)[C@H](CC(=O)OC)NC(=O)OCc1ccccc1)C(=O)N[C@H](C(=O)N[C@@H](CC(=O)OC)C(=O)CF)C(C)C [z-DEVD-fmk]
- effect of caspase inhibitor on CML-induced L929 apoptosis (L929 cells): partially blocked apoptosis

Compound: CC[C@H](C)[C@H](NC(=O)OCc1ccccc1)C(=O)N[C@@H](CCC(=O)OC)C(=O)N[C@H](C(=O)N[C@@H](CC(=O)OC)C(=O)CF)[C@@H](C)O [z-IETD-fmk] (Cbz-IE(OMe)TD(OMe)-CH2F)
- effect of caspase inhibitor on CML-induced L929 apoptosis (L929 cells): partially blocked apoptosis

Compound: COC(=O)C[C@H](NC(=O)[C@H](C)NC(=O)[C@@H](NC(=O)OCc1ccccc1)C(C)C)C(=O)CF [z-VAD-fmk] (Cbz-Val-Ala-Asp(OMe)-CH2F)
- effect of caspase inhibitor on CML-induced L929 apoptosis (L929 cells): partially blocked apoptosis

Compound: Galanthus nivalis agglutinin [GNA]
- EC50 HIV-2 (HIV-2 (strain ROD)): 0.78 µg/mL
- EC50 HIV-1 (HIV-1 (IIIB)): 0.92 µg/mL

Compound: Lycoris radiate agglutinin [LRA]
- EC50 HIV-2 (HIV-2 (strain ROD)): 0.59 µg/mL
- EC50 HIV-1 (HIV-1 (IIIB)): 0.79 µg/mL

Compound: Scilla campanulata agglutinin [SCA]
- EC50 HIV-2 (HIV-2 (strain ROD)): 8 µg/mL
- EC50 HIV-1 (HIV-1 (IIIB)): 4.6 µg/mL

Compound: thyroglobulin: a glycoprotein
- inhibition of CML agglutination of rabbit erythrocytes (in words) [1]: inhibited the agglutination
